Reference: ChEMBL document CHEMBL4339192, “De Novo Designed Amphipathic α-Helical Antimicrobial Peptides Incorporating Dab and Dap Residues on the Polar Face To Treat the Gram-Negative Pathogen, Acinetobacter baumannii” (J Med Chem, 2019)
Converted amounts (≈) assume the structure as drawn. Where a SMILES comes first, the peptide text is derived from it. [ ]: non-standard residue; d: D form. Dab = NCC[C@H](N)C(=O)O

How the values were obtained:
Acinetobacter baumannii [1] = assay: Antibacterial activity against Acinetobacter baumannii isolate 1007660 measured after 24 hrs by microtiter dilution method; type: functional; conditions: isolate 1007660, 24 h
Method in brief: (§1)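 Broth microdilution in Mueller-Hinton (MH) medium. […] Plates were incubated 24 h at 37 °C. MIC was the lowest peptide concentration that inhibited growth, based on three sets of replicates.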

Acinetobacter baumannii [2] = assay: Antibacterial activity against Acinetobacter baumannii isolate 965463 measured after 24 hrs by microtiter dilution method; type: functional; conditions: isolate 965463, 24 h; method in brief: as §1
[3] = Therapeutic index, ratio of HC50 for human RBC to MIC for polymyxin B/colistin-resistant Acinetobacter baumannii M89955; type: toxicity; conditions: human red blood cells, read-out: TI
Method in brief: (§2)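 T.I. = HC50/MIC. For HC50, peptide (quantified by amino acid analysis) was two-fold serially diluted over 12 concentrations up to 1000 μg/mL. It was incubated with 1% fresh human erythrocytes in PBS, pH 7.4, for 18 h at 37 °C. After 800g centrifugation, hemoglobin was read at 570 nm against water (100%) and no-peptide (0%) controls. HC50 came from a lysis-versus-concentration plot, average of 3 replicates.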

Acinetobacter baumannii [4] = assay: Antibacterial activity against Acinetobacter baumannii isolate 1035794 measured after 24 hrs by microtiter dilution method; type: functional; conditions: isolate 1035794, 24 h; method in brief: as §1
Acinetobacter baumannii [5] = assay: Antibacterial activity against polymyxin B/colistin-resistant Acinetobacter baumannii M89941 measured after 24 hrs by microtiter dilution method; type: functional; conditions: M89941, 24 h; method in brief: as §1
[6] = Therapeutic index, ratio of HC50 for human RBC to MIC for polymyxin B/colistin-resistant Acinetobacter baumannii M89953; type: toxicity; conditions: human red blood cells, read-out: TI; method in brief: as §2
[7] = Therapeutic index, ratio of HC50 for human RBC to MIC for polymyxin B/colistin-resistant Acinetobacter baumannii M89963; type: toxicity; conditions: human red blood cells, read-out: TI; method in brief: as §2
Acinetobacter baumannii [8] = assay: Antibacterial activity against Acinetobacter baumannii isolate 1002956 measured after 24 hrs by microtiter dilution method; type: functional; conditions: isolate 1002956, 24 h; method in brief: as §1
[9] = Therapeutic index, ratio of HC50 for human RBC to MIC for polymyxin B/colistin-resistant Acinetobacter baumannii M89941; type: toxicity; conditions: human red blood cells, read-out: TI; method in brief: as §2
Acinetobacter baumannii [10] = assay: Antibacterial activity against Acinetobacter baumannii isolate 1017395 measured after 24 hrs by microtiter dilution method; type: functional; conditions: isolate 1017395, 24 h; method in brief: as §1
Acinetobacter baumannii [11] = assay: Antibacterial activity against Acinetobacter baumannii isolate 1010245 measured after 24 hrs by microtiter dilution method; type: functional; conditions: isolate 1010245, 24 h; method in brief: as §1
[12] = Therapeutic index, ratio of HC50 for human RBC to MIC for polymyxin B/colistin-resistant Acinetobacter baumannii M89952; type: toxicity; conditions: human red blood cells, read-out: TI; method in brief: as §2
Acinetobacter baumannii [13] = assay: Antibacterial activity against Acinetobacter baumannii isolate 964304 measured after 24 hrs by microtiter dilution method; type: functional; conditions: isolate 964304, 24 h; method in brief: as §1
[14] = Therapeutic index, ratio of HC50 for human RBC to MIC for polymyxin B/colistin-resistant Acinetobacter baumannii M89951; type: toxicity; conditions: human red blood cells, read-out: TI; method in brief: as §2
Acinetobacter baumannii [15] = assay: Antibacterial activity against Acinetobacter baumannii 649 measured after 24 hrs in presence of 25% human serum by microtiter dilution method; type: functional; conditions: Acinetobacter baumannii, 649, 24 h
Method in brief: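 Blood strain 649 was tested by MH broth microdilution with and without 25% (v/v) human serum added to the medium. The test used a final inoculum of 5 × 10^5 cfu/mL and incubation at 37 °C. The ratio is the MIC in serum over the MIC in MH alone.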

Acinetobacter baumannii [16] = assay: Antibacterial activity against Acinetobacter baumannii 649 measured after 24 hrs by microtiter dilution method; type: functional; conditions: Acinetobacter baumannii, 649, 24 h; method in brief: as §1
[17] = Therapeutic index, ratio of HC50 for human RBC to MIC for polymyxin B/colistin-resistant Acinetobacter baumannii M89949; type: toxicity; conditions: human red blood cells, read-out: TI; method in brief: as §2
Acinetobacter baumannii [18] = assay: Antibacterial activity against polymyxin B/colistin-resistant Acinetobacter baumannii M89951 measured after 24 hrs by microtiter dilution method; type: functional; conditions: M89951, 24 h; method in brief: as §1
Acinetobacter baumannii [19] = assay: Antibacterial activity against polymyxin B/colistin-resistant Acinetobacter baumannii M89955 measured after 24 hrs by microtiter dilution method; type: functional; conditions: M89955, 24 h; method in brief: as §1
Acinetobacter baumannii [20] = assay: Antibacterial activity against Acinetobacter baumannii isolate 981650 measured after 24 hrs by microtiter dilution method; type: functional; conditions: isolate 981650, 24 h; method in brief: as §1
Acinetobacter baumannii [21] = assay: Antibacterial activity against Acinetobacter baumannii isolate 963659 measured after 24 hrs by microtiter dilution method; type: functional; conditions: isolate 963659, 24 h; method in brief: as §1
Acinetobacter baumannii [22] = assay: Antibacterial activity against polymyxin B/colistin-resistant Acinetobacter baumannii M89952 measured after 24 hrs by microtiter dilution method; type: functional; conditions: M89952, 24 h; method in brief: as §1
Acinetobacter baumannii [23] = assay: Antibacterial activity against Acinetobacter baumannii isolate 1018887 measured after 24 hrs by microtiter dilution method; type: functional; conditions: isolate 1018887, 24 h; method in brief: as §1
Acinetobacter baumannii [24] = assay: Antibacterial activity against Acinetobacter baumannii isolate 9383370 measured after 24 hrs by microtiter dilution method; type: functional; conditions: isolate 9383370, 24 h; method in brief: as §1
Acinetobacter baumannii [25] = assay: Antibacterial activity against Acinetobacter baumannii isolate 1001611 measured after 24 hrs by microtiter dilution method; type: functional; conditions: isolate 1001611, 24 h; method in brief: as §1
Acinetobacter baumannii [26] = assay: Antibacterial activity against Acinetobacter baumannii isolate 968886 measured after 24 hrs by microtiter dilution method; type: functional; conditions: isolate 968886, 24 h; method in brief: as §1
Acinetobacter baumannii [27] = assay: Antibacterial activity against Acinetobacter baumannii isolate 1021371 measured after 24 hrs by microtiter dilution method; type: functional; conditions: isolate 1021371, 24 h; method in brief: as §1
Acinetobacter baumannii [28] = assay: Antibacterial activity against Acinetobacter baumannii isolate 1035166 measured after 24 hrs by microtiter dilution method; type: functional; conditions: isolate 1035166, 24 h; method in brief: as §1
Acinetobacter baumannii [29] = assay: Antibacterial activity against polymyxin B/colistin-resistant Acinetobacter baumannii M89953 measured after 24 hrs by microtiter dilution method; type: functional; conditions: M89953, 24 h; method in brief: as §1
Acinetobacter baumannii [30] = assay: Antibacterial activity against Acinetobacter baumannii isolate 977751 measured after 24 hrs by microtiter dilution method; type: functional; conditions: isolate 977751, 24 h; method in brief: as §1
Acinetobacter baumannii [31] = assay: Antibacterial activity against Acinetobacter baumannii isolate 961997 measured after 24 hrs by microtiter dilution method; type: functional; conditions: isolate 961997, 24 h; method in brief: as §1
Acinetobacter baumannii [32] = assay: Antibacterial activity against Acinetobacter baumannii isolate 952654 measured after 24 hrs by microtiter dilution method; type: functional; conditions: isolate 952654, 24 h; method in brief: as §1
[33] = Hemolytic activity against human RBC measured after 18 hrs by spectrophotometric method; type: ADME, cell-based, Erythrocyte; conditions: human red blood cells (erythrocytes)
Method in brief: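 Peptide (amount by amino acid analysis), two-fold serial dilutions at 12 concentrations up to 1000 μg/mL, with 1% human erythrocytes in PBS pH 7.4, 37 °C, 18 h. Unlysed cells removed by centrifugation (800g); hemoglobin read at 570 nm. Water-lysed cells = 100%, no-peptide cells = 0%. HC50 from plot of % lysis vs concentration (μM), average of 3 replicates.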

Acinetobacter baumannii [34] = assay: Antibacterial activity against polymyxin B/colistin-resistant Acinetobacter baumannii M89963 measured after 24 hrs by microtiter dilution method; type: functional; conditions: M89963, 24 h; method in brief: as §1
Acinetobacter baumannii [35] = assay: Antibacterial activity against polymyxin B/colistin-resistant Acinetobacter baumannii M89949 measured after 24 hrs by microtiter dilution method; type: functional; conditions: M89949, 24 h; method in brief: as §1
Acinetobacter baumannii [36] = assay: Antibacterial activity against Acinetobacter baumannii isolate 963618 measured after 24 hrs by microtiter dilution method; type: functional; conditions: isolate 963618, 24 h; method in brief: as §1
Acinetobacter baumannii [37] = assay: Antibacterial activity against Acinetobacter baumannii isolate 1010282 measured after 24 hrs by microtiter dilution method; type: functional; conditions: isolate 1010282, 24 h; method in brief: as §1

In the case of `CC(=O)N[C@H](CCCCN)C(=O)N[C@H](CC(C)C)C(=O)N[C@@H](CCN)C(=O)N[C@H](CO)C(=O)N[C@H](CC(C)C)C(=O)N[C@H](CC(C)C)C(=O)N[C@@H](CCN)C(=O)N[C@@H](C(=O)N[C@H](CC(C)C)C(=O)N[C@H](CO)C(=O)N[C@@H](CCN)C(=O)N[C@H](C)C(=O)N[C@H](CCCCN)C(=O)N[C@H](C)C(=O)N[C@H](C)C(=O)N[C@H](CCCCN)C(=O)N[C@H](CC(C)C)C(=O)N[C@@H](CCN)C(=O)N[C@@H](C(=O)N[C@H](CC(C)C)C(=O)N[C@H](CC(C)C)C(=O)N[C@@H](CCN)C(=O)N[C@H](C)C(=O)N[C@H](CC(C)C)C(=O)N[C@H](CO)C(=O)N[C@@H](CCN)C(N)=O)[C@H](C)O)[C@H](C)O` (Ac-[dK][dL][Dab][dS][dL][dL][Dab][dT][dL][dS][Dab][dA][dK][dA][dA][dK][dL][Dab][dT][dL][dL][Dab][dA][dL][dS][Dab]-NH2), the MIC (Acinetobacter baumannii [1]) is reported as 0.7 µM (≈ 1.89 µg/mL), the MIC (Acinetobacter baumannii [2]) is reported as 3 µM (≈ 8.09 µg/mL) and the selectivity ratio [3] is reported as > 742. The MIC (Acinetobacter baumannii [4]) was 1.5 µM (≈ 4.05 µg/mL), the MIC (Acinetobacter baumannii [5]) was 0.7 µM (≈ 1.89 µg/mL) and the selectivity ratio [6] was > 742. The selectivity ratio [7] was > 742, the MIC (Acinetobacter baumannii [8]) was 0.7 µM (≈ 1.89 µg/mL) and the selectivity ratio [9] was > 742. The MIC (Acinetobacter baumannii [10]) was 3 µM (≈ 8.09 µg/mL), the MIC (Acinetobacter baumannii [11]) was 0.7 µM (≈ 1.89 µg/mL) and the selectivity ratio [12] was > 742. The MIC (Acinetobacter baumannii [13]) was 1.5 µM (≈ 4.05 µg/mL), the selectivity ratio [14] was > 742 and the MIC (Acinetobacter baumannii [15]) was 0.2 µM. For the same compound, the MIC (Acinetobacter baumannii [16]) was 0.7 µM (≈ 1.89 µg/mL), the selectivity ratio [17] was > 742 and the MIC (Acinetobacter baumannii [18]) was 1.4 µM (≈ 3.78 µg/mL). The MIC (Acinetobacter baumannii [19]) was 0.7 µM (≈ 1.89 µg/mL), the MIC (Acinetobacter baumannii [20]) was 0.7 µM (≈ 1.89 µg/mL) and the MIC (Acinetobacter baumannii [21]) was 0.7 µM (≈ 1.89 µg/mL). It also gave an MIC (Acinetobacter baumannii [22]) of 0.7 µM (≈ 1.89 µg/mL), an MIC (Acinetobacter baumannii [23]) of 0.7 µM (≈ 1.89 µg/mL) and an MIC (Acinetobacter baumannii [24]) of 0.7 µM (≈ 1.89 µg/mL). It also gave an MIC (Acinetobacter baumannii [25]) of 0.7 µM (≈ 1.89 µg/mL), an MIC (Acinetobacter baumannii [26]) of 1.5 µM (≈ 4.05 µg/mL) and an MIC (Acinetobacter baumannii [27]) of 1.5 µM (≈ 4.05 µg/mL). For the same compound, the MIC (Acinetobacter baumannii [28]) was 0.7 µM (≈ 1.89 µg/mL), the MIC (Acinetobacter baumannii [29]) was 1.4 µM (≈ 3.78 µg/mL) and the MIC (Acinetobacter baumannii [30]) was 0.7 µM (≈ 1.89 µg/mL). The MIC (Acinetobacter baumannii [31]) was 0.7 µM (≈ 1.89 µg/mL), the MIC (Acinetobacter baumannii [32]) was 1.5 µM (≈ 4.05 µg/mL) and the HC50 at 18 h [33] was > 742 µM. For the same compound, the MIC (Acinetobacter baumannii [34]) was 1.4 µM (≈ 3.78 µg/mL), the MIC (Acinetobacter baumannii [35]) was 0.7 µM (≈ 1.89 µg/mL) and the MIC (Acinetobacter baumannii [36]) was 0.7 µM (≈ 1.89 µg/mL). For the same compound, the MIC (Acinetobacter baumannii [37]) was 0.7 µM (≈ 1.89 µg/mL).
